{
  "source": "ChEMBL document CHEMBL3745639",
  "about": "“Structure-activity relationships for lipoprotein lipase agonists that lower plasma triglycerides in vivo” (Eur J Med Chem, 2015)",
  "key": {"Mus musculus": {"test_system": "Mus musculus", "test": "Hypolipidemic activity in C57B16/J mouse assessed as reduction in plasma triglyceride level at 10 mg/kg, ip qd administered for 4 days followed by olive oil injection through oral gavage one hour post last dose measured at 180 mins", "format": "functional, organism-based", "in_short": "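Female C57B16/J mice, 8-9 weeks, about 18 g, n = 8/group. Given 10 mg/kg i.p. once daily for 4 days, 0.5 ml in PBS pH 7.4 with 3% DMSO and 0.2% Triton X-100. Fasted 8 h before the last dose, then 0.2 ml oral olive oil gavage 1 h after it. Tail-vein EDTA plasma taken at baseline and every 60 min to 180 min. TG measured enzymatically, reported as mean ± SD.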"}, "[1]": {"test": "Intrinsic clearance in human liver microsomes at 1 uM after 5 to 40 mins by LC-MS/MS analysis in presence of NADPH", "format": "ADME", "conditions": "read-out: CLH", "in_short": "(§1)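 Pooled liver microsomes (0.5 mg/ml) with compound at 1 μM in 0.1 M phosphate buffer pH 7.4. Reaction started with NADPH 1 mM. Sampled at 0, 5, 15 and 40 min in duplicate, quenched with acetonitrile containing warfarin, then LC-MS/MS.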"}, "[2]": {"biological_target": "T1, Peroxisome proliferator-activated receptor alpha (Homo sapiens, UniProt Q07869)", "T1 sequence (Q07869 whole entry)": "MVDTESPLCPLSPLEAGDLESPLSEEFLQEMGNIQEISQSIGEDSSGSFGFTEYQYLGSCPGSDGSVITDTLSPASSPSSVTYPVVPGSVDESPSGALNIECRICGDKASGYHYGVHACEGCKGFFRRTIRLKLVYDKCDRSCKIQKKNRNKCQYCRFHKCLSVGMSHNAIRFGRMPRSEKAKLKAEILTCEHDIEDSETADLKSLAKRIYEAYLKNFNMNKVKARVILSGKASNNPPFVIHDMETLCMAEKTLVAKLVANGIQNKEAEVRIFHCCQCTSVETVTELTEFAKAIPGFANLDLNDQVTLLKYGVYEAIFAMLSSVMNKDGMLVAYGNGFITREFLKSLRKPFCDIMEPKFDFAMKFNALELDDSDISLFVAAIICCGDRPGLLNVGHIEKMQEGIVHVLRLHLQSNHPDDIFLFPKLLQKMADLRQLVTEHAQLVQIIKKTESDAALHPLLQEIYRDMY", "test": "Agonist activity at PPARalpha (unknown origin)", "in_short": "(§2)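 Single agonist-mode profiling at ten concentrations against FXR, PPARα, PPARγ and RXRα, run as an outside screening service.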"}, "[3]": {"biological_target": "T2, Peroxisome proliferator-activated receptor gamma (Homo sapiens, UniProt P37231)", "T2 sequence (P37231 whole entry)": "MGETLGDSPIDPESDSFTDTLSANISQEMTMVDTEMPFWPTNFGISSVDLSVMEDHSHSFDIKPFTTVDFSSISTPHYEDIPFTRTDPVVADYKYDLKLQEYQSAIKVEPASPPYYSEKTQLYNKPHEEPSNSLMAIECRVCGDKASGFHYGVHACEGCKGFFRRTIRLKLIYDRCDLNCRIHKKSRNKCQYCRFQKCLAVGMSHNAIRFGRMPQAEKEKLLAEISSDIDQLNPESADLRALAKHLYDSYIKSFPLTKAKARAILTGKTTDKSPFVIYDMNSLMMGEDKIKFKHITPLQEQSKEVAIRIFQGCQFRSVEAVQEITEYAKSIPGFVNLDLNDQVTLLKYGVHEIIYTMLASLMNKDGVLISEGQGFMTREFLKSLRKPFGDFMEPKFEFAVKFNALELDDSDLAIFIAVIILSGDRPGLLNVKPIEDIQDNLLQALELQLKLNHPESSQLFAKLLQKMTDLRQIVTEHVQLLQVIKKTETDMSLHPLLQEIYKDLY", "test": "Agonist activity at PPARgamma (unknown origin)", "in_short": "as §2"}, "[4]": {"biological_target": "T3, Lipoprotein lipase (Bos taurus) (UniProt P11151)", "T3 sequence (whole entry)": "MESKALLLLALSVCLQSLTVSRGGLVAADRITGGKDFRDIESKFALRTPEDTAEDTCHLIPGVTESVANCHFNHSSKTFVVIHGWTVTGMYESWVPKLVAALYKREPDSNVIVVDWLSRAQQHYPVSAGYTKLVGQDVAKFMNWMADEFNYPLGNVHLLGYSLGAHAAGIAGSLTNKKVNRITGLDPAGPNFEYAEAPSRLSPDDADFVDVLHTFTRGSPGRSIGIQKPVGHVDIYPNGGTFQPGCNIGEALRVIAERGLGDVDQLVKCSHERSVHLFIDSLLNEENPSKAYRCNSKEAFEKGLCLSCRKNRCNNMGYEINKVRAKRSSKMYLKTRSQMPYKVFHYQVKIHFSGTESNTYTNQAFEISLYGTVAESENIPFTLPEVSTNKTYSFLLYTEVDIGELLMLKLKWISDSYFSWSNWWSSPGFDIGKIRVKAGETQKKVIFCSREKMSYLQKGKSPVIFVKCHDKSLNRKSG", "test": "Induction of bovine LPL stabilization using intralipid as substrate at 25 uM preincubated for 10 mins with human recombinant ANGPTL4 followed by substrate addition measured after 45 mins relative to control", "in_short": "(§3)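 Compound in DMSO in buffer (50 mM potassium phosphate pH 7.4, 0.15 M NaCl, 0.01% Triton X-100), with human ANGPTL4 N-terminal fragment (aa 26-184, 75 nM final) and bovine LPL (15 nM final). Preincubated 10 min at 25 °C with shaking. Stopped after 45 min with 2.5% Triton X-100, and NEFA measured enzymatically. Activity normalised between DMSO+LPL+ANGPTL4 (0%) and DMSO+LPL (100%).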"}, "[5]": {"biological_target": "T3, Lipoprotein lipase (Bos taurus)", "test": "Induction of bovine LPL stabilization using intralipid as substrate at 12.5 uM preincubated for 10 mins with human recombinant ANGPTL4 followed by substrate addition measured after 45 mins relative to control", "in_short": "as §3"}, "[6]": {"test": "Stability of the compound in human plasma after 4 hrs at 37 degC by mass spectrometric analysis", "format": "ADME, cell-free", "conditions": "read-out: Stability", "in_short": "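Plasma test solution (pooled human plasma, typically 10 μM compound) held at 37 °C for 4 h, matching the dialysis time. A reference sample was frozen immediately. Proteins precipitated with methanol containing warfarin, then LC-MS/MS. Stability expressed on a relative basis.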"}, "[7]": {"test": "Half life in human liver microsomes at 1 uM", "format": "ADME", "in_short": "as §1"}, "[8]": {"test": "Kinetic aqueous solubility of the compound in PBS at pH 1.2 after 2 hrs by LC-Ms analysis", "format": "physicochemical", "conditions": "read-out: Kinetic_solubility", "in_short": "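Kinetic solubility from a 10 mM DMSO stock diluted 1:100 (1% DMSO, maximum detectable 0.1 mM) into PBS pH 7.4 or HCl-adjusted PBS at about pH 1.2. Incubated at 37 °C for 2 h in sealed glass vials, centrifuged at 10000 x g, 37 °C, 20 min, then LC-MS/MS.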"}},
  "note": "Activity calls are given as the source filed them. The rule behind the calls is not given here.",
  "data": [
    {"molecule": "Cc1ccc(NC(=O)c2cc(-n3cc4ccc(C(=O)O)cc4n3)ccc2N2CCCCC2)cc1", "values": [
      {"measurement": "Activity", "setting": "Mus musculus", "result": "Active"},
      {"measurement": "microsomal CLint at 1 µM", "setting": "[1]", "result": "< 17", "unit": "µL/min/mg"},
      {"measurement": "EC50", "setting": "[2]", "result": "> 100", "unit": "µM"},
      {"measurement": "EC50", "setting": "[3]", "result": "> 100", "unit": "µM"},
      {"measurement": "Activity", "setting": "[4]", "result": 97, "unit": "%"},
      {"measurement": "Activity", "setting": "[5]", "result": 75.6, "unit": "%"},
      {"measurement": "remaining at 4 h", "setting": "[6]", "result": 96, "unit": "%"},
      {"measurement": "half-life at 1 µM", "setting": "[7]", "result": "> 1.33", "unit": "h"},
      {"measurement": "solubility kinetic at 2 h", "setting": "[8]", "result": "< 2", "unit": "µM"}
    ]}
  ]
}
